# Measurements pooled from the literature.
# Lines come from different studies, so protocols differ.
# Cell line: A549
# Observed: cell growth or viability
SMILES,assay,setting,measurement,value
O=C(Nc1ccc(Cl)cc1)Nc1ccc(-c2cn(Cc3cccc(Cl)c3)nn2)cc1,CCK-8,"50 µM, 72 h",viability,73.2%
CCCCC(=O)Nc1cc(F)c(-c2ccc3ncn(CCC)c(=O)c3c2)cn1,CCK-8,72 h,IC50,1.58 µM
CCC(=O)NCc1ccc(-c2cnc(C3CN(C(=O)c4cnc(NC(=O)[C@@H]5CC(C)(C)CN5)s4)C3)s2)c2ccccc12,,14 days,GI50,> 3 µM
COc1cccc(NC(=O)Nc2nc3cc(-c4ccc5ncn(Cc6ccccc6)c(=O)c5c4)ccc3s2)c1,MTT,72 h,IC50,3.39 µM
C[C@H](N)C(=O)Nc1ccccc1/N=c1\cc(-c2ccc3c(c2)OCCO3)oc2c([N+](=O)[O-])cccc12,CCK-8,1 µM,inhibition,0.38%
CCCCC(=O)Nc1ccc(-c2ccc3ncn(CCC)c(=O)c3c2)cc1,CCK-8,72 h,IC50,> 10 µM
CCCCCCCCCCCCCCCCCCOc1cccc(CC(=O)OCC[N+]2(C)CCCCC2)c1,SRB,10 µM,inhibition,9.38%
O=C(NCc1cn(Cc2ccc(Cl)cc2)nn1)Nc1ccc(Cl)cc1,CCK-8,"50 µM, 72 h",viability,67.6%
[NH2][Pt]([NH2])([Cl])[Cl],SRB,,GI50,4.9 µM
CCCCn1cnc2ccc(-c3ccc(NC(=O)C4CCCCC4)nc3)cc2c1=O,CCK-8,72 h,IC50,1.28 µM
CCCCCCCCCCCCCCCCCCOc1ccc(CC(=O)OCC[N+](C)(C)C)cc1,SRB,10 µM,inhibition,5.41%
CCCCn1cnc2ccc(-c3ccc(NC(=O)Nc4ccc(C(F)(F)F)cc4)nc3)cc2c1=O,CCK-8,72 h,IC50,> 10 µM
CCOc1ccc(C(=O)CC(SCc2ccc(Cl)cc2)C(=O)OC)cc1 (centres unmarked),MTT,48 h,EC50,> 250 µM
COc1cccc2c1C(=O)c1c(O)c3c(c(O)c1C2=O)C[C@@](O)(C(=O)CO)C[C@@H]3O[C@H]1C[C@H](N)[C@H](O)[C@H](C)O1,MTT,72 h,IC50,0.52 µM
COc1ccc(NC(=O)Nc2ccc(-c3cn(Cc4ccc(Cl)cc4)nn3)cc2)cc1,CCK-8,"50 µM, 72 h",viability,98.3%
COCCC(=O)Nc1ccccc1/N=c1\cc(-c2ccc3nc(N)oc3c2)oc2ccccc12,CCK-8,1 µM,inhibition,-0.65%
CCCCn1cnc2ccc(-c3ccc(NC(=O)Nc4ccc(C)cc4)nc3)cc2c1=O,CCK-8,72 h,IC50,> 10 µM
COc1ccc2/c(=N/c3ccccc3NC(=O)[C@@H](N)C(C)(C)C)cc(-c3ccc4c(c3)OCCO4)oc2c1,CCK-8,1 µM,inhibition,6.77%
O=C(Nc1cccc(-c2cn(Cc3ccc(Br)cc3)nn2)c1)Nc1ccccc1Br,CCK-8,"20 µM, 72 h",viability,130%
COc1ccc(NC(=O)Nc2ccc(-c3cn(Cc4ccc(Br)cc4)nn3)cc2)cc1,CCK-8,"20 µM, 72 h",viability,102%
CCCCCCCCCCCCCCCCCCOc1cccc(CC(=O)OCC[N+](CC)(CC)CC)c1,SRB,10 µM,inhibition,40%
O=C(Nc1nc2cc(-c3ccc4ncn(Cc5ccccc5)c(=O)c4c3)ccc2s1)c1ccccc1,MTT,72 h,IC50,> 20 µM
COc1ccc2/c(=N/c3ccccc3NC(=O)[C@@H](N)CO)cc(-c3ccc4c(c3)OCCO4)oc2c1,CCK-8,1 µM,inhibition,1.6%
CCCCCCCCCCCCCCCCCCOc1cccc(CC(=O)OCCC[N+](C)(C)C)c1,SRB,10 µM,inhibition,16.2%
O=C(Nc1cccc(-c2cn(Cc3ccc(Cl)cc3)nn2)c1)Nc1ccccc1Br,CCK-8,"20 µM, 72 h",viability,159%
C[C@H](N)C(=O)Nc1ccccc1/N=c1\cc(-c2ccc3c(c2)OCO3)oc2ccccc12,CCK-8,1 µM,inhibition,-2.13%
COc1ccc(NC(=O)NCc2cn(Cc3ccccc3C)nn2)cc1,CCK-8,"50 µM, 72 h",viability,68%
CCCCNC(=O)Nc1ccc(-c2ccc3ncn(CCCC)c(=O)c3c2)cn1,CCK-8,72 h,IC50,1.39 µM
CC(C)(C)[C@H](N)C(=O)Nc1ccccc1/N=c1\cc(-c2ccc3c(c2)OCO3)oc2ccccc12,CCK-8,1 µM,inhibition,3.13%
COc1ccc(NC(=O)Nc2cccc(-c3cn(Cc4ccccc4C)nn3)c2)cc1,CCK-8,"50 µM, 72 h",viability,212%
CCCCCCCCCCCCCCCCCCOCC(COP(=O)([O-])OCC[N+](C)(C)C)OC (centres unmarked),SRB,10 µM,inhibition,2.5%
COc1ccc(NC(=O)Nc2cccc(-c3cn(Cc4ccc(Br)cc4)nn3)c2)cc1,CCK-8,"20 µM, 72 h",viability,152%
CCCCn1cnc2ccc(-c3ccc(NC(=O)CCC)nc3)cc2c1=O,CCK-8,72 h,IC50,3.19 µM
CCCCCCCCCCCCCCCCCCOc1ccccc1CC(=O)OCC[N+]1(C)CCCCC1,SRB,10 µM,inhibition,57.8%
O=C(NCc1cn(Cc2cccc(Cl)c2)nn1)Nc1ccc(Cl)cc1,CCK-8,"20 µM, 72 h",viability,76.7%
CCCCn1cnc2ccc(-c3ccc(NC(=O)NCCC)nc3)cc2c1=O,CCK-8,72 h,IC50,> 10 µM
C[C@H](N)C(=O)Nc1ccccc1/N=c1\cc(-c2ccc3c(c2)OCCO3)oc2c(N)cccc12,CCK-8,1 µM,inhibition,0.27%
O=C(NCc1cn(Cc2ccc(Br)cc2)nn1)Nc1ccccc1Br,CCK-8,"20 µM, 72 h",viability,88.8%
COc1ccc(NC(=O)Nc2cccc(-c3cn(Cc4cccc(Cl)c4)nn3)c2)cc1,CCK-8,"50 µM, 72 h",viability,237%
O=C(Nc1ccc(Cl)cc1)Nc1ccc(-c2cn(Cc3ccc(Br)cc3)nn2)cc1,CCK-8,"20 µM, 72 h",viability,69.1%
O=C(Nc1ccc(Cl)cc1)Nc1cccc(-c2cn(Cc3cccc(Br)c3)nn2)c1,CCK-8,"50 µM, 72 h",viability,145%
O=C(Nc1ccc(Cl)cc1)Nc1cccc(-c2cn(Cc3cccc(Cl)c3)nn2)c1,CCK-8,"20 µM, 72 h",viability,115%
C[C@H](N)C(=O)Nc1ccccc1/N=c1\cc(-c2ccc3c(c2)OCCO3)oc2cc(F)ccc12,CCK-8,1 µM,inhibition,-0.65%
COc1ccc(NC(=O)NCc2cn(Cc3ccc(C)cc3)nn2)cc1,CCK-8,"50 µM, 72 h",viability,71.5%
